One test has as its target T1, hpol κ^19–526 (Homo sapiens, UniProt Q9UBT6).
T1 sequence (Q9UBT6 19-526): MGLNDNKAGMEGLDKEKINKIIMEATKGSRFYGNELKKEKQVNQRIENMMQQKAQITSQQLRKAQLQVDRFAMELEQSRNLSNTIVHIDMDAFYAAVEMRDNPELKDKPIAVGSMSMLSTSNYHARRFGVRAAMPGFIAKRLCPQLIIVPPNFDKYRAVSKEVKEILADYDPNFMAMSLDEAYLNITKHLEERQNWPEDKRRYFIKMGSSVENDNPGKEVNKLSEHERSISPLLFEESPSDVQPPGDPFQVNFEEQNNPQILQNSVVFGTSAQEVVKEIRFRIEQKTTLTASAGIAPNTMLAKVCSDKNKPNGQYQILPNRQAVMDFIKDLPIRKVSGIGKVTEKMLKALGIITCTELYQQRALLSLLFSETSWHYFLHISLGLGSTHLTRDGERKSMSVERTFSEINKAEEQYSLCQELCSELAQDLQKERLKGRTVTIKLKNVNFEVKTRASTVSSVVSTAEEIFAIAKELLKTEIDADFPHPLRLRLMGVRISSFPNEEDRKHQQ
The test can be described thus: polymerase-catalyzed primer extension. Type of test: biochemical. The settings on record: read-out: IC50 for inhibition of DNA polymerase activity; five-minute time point; all four dNTPs 0.25 mM, MgCl2 5 mM; 20 nM enzyme, 200 nM DNA, 37 °C.

Test [1] addresses T2, hpol ι^26–446 (Homo sapiens, UniProt Q9UNA4).
T2 sequence (Q9UNA4 26-446): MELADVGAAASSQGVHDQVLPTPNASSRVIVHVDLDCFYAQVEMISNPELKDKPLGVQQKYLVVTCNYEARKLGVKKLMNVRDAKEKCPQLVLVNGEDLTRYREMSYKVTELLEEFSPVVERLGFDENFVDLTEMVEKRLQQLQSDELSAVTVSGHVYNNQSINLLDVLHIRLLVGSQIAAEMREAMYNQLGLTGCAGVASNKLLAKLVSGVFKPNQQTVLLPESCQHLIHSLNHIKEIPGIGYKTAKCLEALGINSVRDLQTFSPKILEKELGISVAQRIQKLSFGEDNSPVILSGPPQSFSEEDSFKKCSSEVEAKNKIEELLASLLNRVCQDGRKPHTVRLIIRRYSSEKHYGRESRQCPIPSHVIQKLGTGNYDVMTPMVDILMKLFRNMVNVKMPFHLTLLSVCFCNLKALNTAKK
The test can be described thus: polymerase-catalyzed primer extension. As to conditions: read-out: IC50 for inhibition of DNA polymerase activity; all four dNTPs 0.25 mM, MgCl2 5 mM; 20 nM enzyme, 200 nM DNA, 37 °C. The test is classed as biochemical.

Test [2] has as its target T2, hpol ι^26–446. The test is classed as biochemical. The settings on record: for kcat: dTTP. The method in brief:
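Tripartite substrate built by annealing an unlabelled 19-mer primer, a TAMRA-labelled 10-mer reporter and a BHQ2-labelled 29-mer template (1.4:1:1.5); 50 nM substrate used. Enzyme at 5 nM in 50 mM Tris-HCl pH 8.0, 0.01% Tween-20, 2 mM DTT, 40 mM KCl, 0.25 mM MnCl₂, 25 °C. Inhibitor or DMSO present; dTTP 1–200 μM. Fluorescence (ex 525/em 598 nm) read continuously up to 60 min. Linear-phase velocities fitted to a hyperbola.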

A further test concerns COX1. As to conditions: read-out: IC50 value for COX1 inhibition; in vitro activity assays; cited from earlier work.
Test [3] deals with DNA synthesis in cell culture. The settings on record: cited from earlier work.

Where two headings read alike, the source gives them in different places.

Usually IC50 stands for the concentration needed to halve the response being measured. As usually defined, the kcat is the maximal rate divided by the concentration of active sites. For `CC(C)c1ccc2c(c1)c(SC(C)(C)C)c(CC(C)(C)C(=O)O)n2Cc1ccc(Cl)cc1` [MK886, 3-[1-(4-chlorobenzyl)-3-t-butyl-thio-5-isoproylindol-2-yl]-2,2-dimethylpropanoic acid], the values for the half-inhibitory concentration (IC50) at hpol κ^19–526, at hpol ι^26–446 [1] and in the test on COX1 were 63.8 ± 1.7 µM, 8.2 ± 0.6 µM and 8 µM, respectively. Further, the kcat at hpol ι^26–446 [2] (20 μM MK886, fluorescence-based assay) was 0.0733 ± 0.0017 s⁻¹; at hpol ι^26–446 [2] (40 μM MK886, fluorescence-based assay), 0.0717 ± 0.0017 s⁻¹; at hpol ι^26–446 [2] (60 μM MK886, fluorescence-based assay), 0.0683 ± 0.0033 s⁻¹. Besides, the “Fold decrease in kcat/KM,dNTP” value on hpol ι^26–446 [2] (20 μM MK886 vs no inhibitor) was found to be 1.6; at hpol ι^26–446 [2] (40 μM MK886 vs no inhibitor), 2.1; on hpol ι^26–446 [2] (60 μM MK886 vs no inhibitor), 2.4. For the same compound, the “mechanism of inhibition of DNA polymerase activity” value at hpol ι^26–446 [2] (fluorescence-based assay, diminished kcat and increased KM,dNTP) was “mixed-type inhibition”. Besides, the “concentration at which DNA synthesis/replication is inhibited” value in test [3] is at least 1 µM.

The record behind these values is paper PMC3578163 (Chemical research in toxicology, 2013).
